Source: the RNAGym collection of RNA variant scans (doi:10.1101/gad.245936.114)
Variants at the floor of the assay were thinned out.

B1: tRNA (parent)
chain: CUCUCGGUAGCCAAGUUGGUUUAAGGCGCAAGACUUUAAUUUAUCACUACGAAAUCUUGAGAUCGGGCGUUCGACUCGCCCCCGGGAGAUUUUUUCCUCGAGCAA

Variants of: B1
Assay: nonsense suppression (GFP-seq) (ratio to wild type); higher = more function; SUP4oc tRNA, yeast GFP reporter sort-seq
Summary of the method: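 Raffinose/galactose medium with 80 mg/L adenine was used to grow yeast carrying genome-integrated tRNA variants (~3% random-mutation library), RFP, and a galactose-driven GFP ochre reporter. Cells went into GFP/RFP bins, which were Illumina-sequenced, and variants with ≥100 reads and ≥30 cells were scored. Nonsense suppression (GFPSEQ) is the per-bin median GFP/RFP weighted by estimated cell share and expressed relative to the unmutated parent tRNA.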

Nonsense suppression, 0.027:
CUCUCGGUAGCCAAGUUGGUUUAAGCCGCAAGACUUUAAUUUAUCACUACGAAAUCUUGCGAUCGGGCGUUCGACUCGCCCCCGGGAGAUUUUUUCCUCGAGCAA [G26C A60C]

Nonsense suppression, 0.349:
CUCUCGGUAGCCAAGUUGGUUUAAGGAGCAAGACUUUAAUUUAUCACUACGAAAUCUUGAGCUCGGGCGUUCGACUCGCCCCCGGGAGAUUUUUUCCUCGAGCAA [C27A A62C]

Nonsense suppression, 0.0685:
CUCUCGGUAGCCAAGUUGGUUUAAGCCGGAAGACUUUAAUUUAUCACUACGAAAUCUUGAGAUCGGGCGUUCGACUCGCCCCCGGGAGAUUUUUUCCUCGAGCAA [G26C C29G]

Nonsense suppression, 0.0902:
CUCUCGGUAGCCAAGUUGGUUUAAGGAGCAAGACUUUAAUUUAUCACUACGAAACCUUGAGAUCGGGCGUUCGACUCGCCCCCGGGAGAUUUUUUCCUCGAGCAA [C27A U55C]

Nonsense suppression, 0.0273:
CUCUCGGUAGCCAAGUUGGUUUAAGGGGCAAGACUUUAAUUUAUCACUACGAAAUCUUGAGAUCGGGCGUUCGACUCGCCCCCGGGGGAUUUUUUCCUCGAGCAA [C27G A87G]

Nonsense suppression, 0.0309:
CUCUCGGUAGCCAAGUUGGUUUAAGGAGCAAGACUUUAAUUUAUCACUACGAAAUCUUGAGAUCGGGCGUUCGACUCUCCCCCGGGAGAUUUUUUCCUCGAGCAA [C27A G78U]

Nonsense suppression, ≤ 0.026:
CUCUCGGUAGCCAAGUUGGUUUAAGUCGCAAGACUUUAAUUUAUCACUACGAAAUCUUGAGAUCGGGCGUUCGCCGCGCCCCCGGGAGAUUUUUUCCUCGAGCAA [G26U A74C U76G]
CUCUCGGUAGCCAAGUUGGUUUAAGGGGCAAGACUUUAAUUUAUCACUACGAAAUCUUGAGAUCGGGCGUUCGCCUCGCCCCCGGAAGAUUUUUUCCUCGAGCAA [C27G A74C G86A]
CUCUCGGUAGCCAAGUUGGUUUAAGUCUCAAGACUUUAAUUUAUCACUACGAAAUCUUGAGAUCGGGCGUUCGACUCGCCCCCGGGAGAUUUUUUCCUCGAGCAA [G26U G28U]
CUCUCGGUAGCCAAGUUGGUUUAAGUCGCAAGACUUUAAUUUAUCACUACGAAAUCUUGAGAUCGGGCGUCCGACUCGCCCCCGGGAGAUUUUUUCCUCGAGCAA [G26U U71C]
CUCUCGGUAGCCAAGUUGGUUUAAGUCGCAGGACUUUAAUUUAUCACUACGAAUUCCUGAGAUCGGGCGUUCCACUCGCCCCCGGGAGAUUUUUUCCUCGAGCAA [G26U A31G A54U U57C G73C]
CUCUCGGUAGCCAAGUUGGUUUAAGGGGCAGGACUUUAAUUUAUCACUACGAAUUCUUGAGAUCGGGCGCUCGACUCGCCCCCAGGAGAUUUUUUCCUCGAGCAA [C27G A31G A54U U70C G84A]
CUCUCGGUAGCCAAGUUGGUUUAAGGAGCAAGACUUUAAUUUAUCACUACGAAAUCUUGAGAUCGGGCGUUCGACUCGCCCCGCGGAGAUUUUUUCCUCGAGCAA [C27A C83G G84C]
CUCUCGGUAGCCAAGUUGGUUUAAGGGGCAAGACUUUAAUUUAUCACUACGAAAUCUUGAGAUCGGGCGUUCGACUCGACCCCGGGAGAUUUUUUCCUCGAGCAA [C27G C79A]
CUCUCGGUAGCCAAGUUGGUUUAAGGAGAAAGACUUUAAUUUAUCACUACGAAAUCUUGAGAUCGGGCGUCCGACUCGUCCCCGGGAGAUUUUUUCCUCGAGCAA [C27A C29A U71C C79U]
CUCUCGGUAGCCAAGUUGGUUUAAGUCGCAAGACUUUAAUUUAUCACUACGAAAUCUUGAAAUCGGGCGUUCGACUCGCCCCCGGGAGAUUUUUUCCUCGAGCAA [G26U G61A]
CUCUCGGUAGCCAAGUUGGUUUAAGCCGCAAGACUUUAAUUUAUCACUACGAAAUCUUGAGAUCGGACGUUCGACUCGCCCCCGGGAGAUUUUUUCCUCGAGCAA [G26C G67A]
CUCUCGGUAGCCAAGUUGGUUUAAGUCGCAAGGCUUUAAUUUAUCACUACGAAAUCUUGAGAUCGGGCGUUCGACUCCCCCCCAGGAGAUUUUUUCCUCGAGCAA [G26U A33G G78C G84A]
CUCUCGGUAGCCAAGUUGGUUUAAGCCGCAAGACUUUAAUUUAUCACUACGAAAUCAUGAGAUCGGGCGUUCGACUCGCCCCCGGGAGCUUUUUUCCUCGAGCAA [G26C U57A A89C]
CUCUCGGUAGCCAAGUUGGUUUAAGCCGCAAGACUUUAAUUUAUCACUACGAAAUCAUGAGAUCGGGCGUUCAACUCGCCCCCGGGAGAUUUUUUCCUCGAGCAA [G26C U57A G73A]
CUCUCGGUAGCCAAGUUGGUUUAAGUCGCAAGACUUUAAUUUAUCACUACGAAAUCUUGAGAUCGGGCUUUCGACUCGUCCCCGGGAGAUUUUUUCCUCGAGCAA [G26U G69U C79U]
CUCUCGGUAGCCAAGUUGGUUUAAGGAGCAAGACUUUAAUUUAUCACUACGAAAGCUUGAAAUCGGGCGUUCGACUCGCCCCGGGGAGAUUUUUUCCUCGAGCAA [C27A U55G G61A C83G]
CUCUCGGUAGCCAAGUUGGUUUAAGCCGUAAGACUUUAAUUUAUCACUACGAAAUCUUGAGAUCGGUCGUUCGACUCGCCCCCGGGAGAUUUUUUCCUCGAGCAA [G26C C29U G67U]
CUCUCGGUAGCCAAGUUGGUUUAAGGAGCAAGACUUUAAUUUAUCACUACGAAAUCUUGAGAUCGGGCGUUCGACUCGCCCCCGGGUGAUUUUUUCCUCGAGCAA [C27A A87U]
CUCUCGGUAGCCAAGUUGGUUUAAGUCGCAAGAUUUUAAUUUAUCACUACGAAAUCUUGAGAUCGGGCGUUCGACUCGCCCCCGGGAGAUUUUUUCCUCGAGCAA [G26U C34U]
CUCUCGGUAGCCAAGUUGGUUUAAGGAGCAAGACUUUAAUUUAUCACUACGAAAUCUUGAGAUCGGGCGUUCGACUCGCCCCCAGCAGAUUUUUUCCUCGAGCAA [C27A G84A G86C]
CUCUCGGUAGCCAAGUUGGUUUAAGGGGCAAGUGUUUAAUUUAUCACUACGAAAUCUUGAGAUCGGGCGUUCGACUCGCCCCGGAGAGAUUUUUUCCUCGAGCAA [C27G A33U C34G C83G G85A]
CUCUCGGUAGCCAAGUUGGUUUAAGCCGCAAGACUUUAAUUUAUCACUACGAAAUCUUGAGAUCGGGCGUUCGACUCUCCCACGGGAGAUUUUUUCCUCGAGCAA [G26C G78U C82A]
CUCUCGGUAGCCAAGUUGGUUUAAGGAGCAAGACUUUAAUUUAUCACUACGAAAUCUUUAGAUCGGGCGUUCGACUCGCCCCCGGGAGAUUUUUUCCUCGAGCAA [C27A G59U]
CUCUCGGUAGCCAAGUUGGUUUAAGUCGCAAGACUUUAAUUUAUCACUACGAAAUCUUGAGAUCGGGCGUGCGACUCGCCCCCGUGAGAUUUUUUCCUCGAGCAA [G26U U71G G85U]
CUCUCGGUAGCCAAGUUGGUUUAAGACGCAAGACUUUAAUUUAUCACUACGAAAUCUUGAGAUCGGGCGUUCGACUGGCCCCCGGGAGAUUUUUUCCUCGAGCAA [G26A C77G]
CUCUCGGUAGCCAAGUUGGUUUAAGUCGCAAGACUUUAAUUUAUCACUACGAAAUCUUGAGAUCGGGCGGUCGACUCGUCCCCGGGAGAUUUUUUCCUCGAGCAA [G26U U70G C79U]
CUCUCGGUAGCCAAGUUGGUUUAAGACGCAAGACUUUAAUUUAUCACUACGAAAUCUUGAGAUCGGGCGAUCGACUCGCCCCCGGGAGAUUUUUUCCUCGAGCAA [G26A U70A]
CUCUCGGUAGCCAAGUUGGUUUAAGGAGCAAGACCUUAAUUUAUCACUACGAAAUCUUGAGAUCGCGCGUUCGACUCGCCCCCGGGACAUUUUUUCCUCGAGCAA [C27A U35C G66C G88C]
CUCUCGGUAGCCAAGUUGGUUUAAGCCGCAAGACUUUAAUUUAUCACUACGAAAUCUUGAGAGCGGGCGUUCGACUCGCCCCCGGGAGAUUUUUUCCUCGAGCAA [G26C U63G]
CUCUCGGUAGCCAAGUUGGUUUAAGGAGCAAGAGUUUAAUUUAUCACUACGAAAUCUUGUGAUCGGGCGUUCGACUUGCCCCCGGGAGAUUUUUUCCUCGAGCAA [C27A C34G A60U C77U]
CUCUCGGUAGCCAAGUUGGUUUAAGUCGCAAGACUUUAAUUUAUCACUACGAAAUCUUGAGAUCGGGCGUUCGACUCGCCCCCGGGACAUUUUUUCCUCGAGCAA [G26U G88C]
CUCUCGGUAGCCAAGUUGGUUUAAGCCGCAAGACUUUAAUUUAUCACUACGAAAUCUUGAGAUCGGGCGUUCGACUCGCCUCCGGGAGAUUUUUUCCUCGAGCAA [G26C C81U]
CUCUCGGUAGCCAAGUUGGUUUAAGUCGCACGACUUUAAUUUAUCACUACGAAAUCUUGAGAUCCGGCGUUCGACUCGCCCCCGGGAGAUUUUUUCCUCGAGCAA [G26U A31C G65C]
CUCUCGGUAGCCAAGUUGGUUUAAGACGCAAGACUUUAAUUUAUCACUACGAAAUCUUGAGAUCGGGCGUGCGACUCGCCCCCGGGAGAUUUUUUCCUCGAGCAA [G26A U71G]
CUCUCGGUAGCCAAGUUGGUUUAAGACGCAAGACUUUAAUUUAUCACUACGAAAUCUUGAGAUCAGGCGUUCGACUCGCCCCCGGAAGAUUUUUUCCUCGAGCAA [G26A G65A G86A]
CUCUCGGUAGCCAAGUUGGUUUAAGUCGCAAGACUUUAAUUUAUCACUACGAAAUCUUGAGAUGGGGCGUUCGACUCGCCCCCGGGAGAUUUUUUCCUCGAGCAA [G26U C64G]
CUCUCGGUAGCCAAGUUGGUUUAAGGAGCCAGACUUUAAUUUAUCACUACGAAAUCUUGGGAUCGGGCGUUCGACUGGCCACCGGGAGAUUUUUUCCUCGAGCAA [C27A A30C A60G C77G C81A]
CUCUCGGUAGCCAAGUUGGUUUAAGGAGCAAGACUUUAAUUUAUCACUACGAAAUCUUGAUAUCGGGCGUUCGACUCGCCCCCGGUAGAUUUUUUCCUCGAGCAA [C27A G61U G86U]
CUCUCGGUAGCCAAGUUGGUUUAAGUGGCGAGACUUUAAUUUAUCACUACGAAAUCGUGAGAUUCGGCGUUCGACUCGCCCCCGGGAGAUUUUUUCCUCGAGCAA [G26U C27G A30G U57G C64U G65C]
CUCUCGGUAGCCAAGUUGGUUUAAGGAGCAAGACUUUAAUUUAUCACUACGAAAACUUGAGAUCGGGCGUUCGACUCGCCCCCGAGAGAUUUUUUCCUCGAGCAA [C27A U55A G85A]
CUCUCGGUAGCCAAGUUGGUUUAAGGGGCAAGACUUUAAUUUAUCACUACGAAAUCUUGAGAUCGGGCGUUCGACUGGCCCCCGGGAGAUUUUUUCCUCGAGCAA [C27G C77G]
CUCUCGGUAGCCAAGUUGGUUUAAGGGGCAAGACUUUAAUUUAUCACUACGAAAUCUUGAGAUCGGGGGUUCGACUCGCCCCCAGGAGAUUUUUUCCUCGAGCAA [C27G C68G G84A]
CUCUCGGUAGCCAAGUUGGUUUAAGUCGCAAGACUUUAAUUUAUCACUACGAAAUCUUGAGAUCCGGCGUACGACUCUCCCCCGGGAGAUUUUUUCCUCGAGCAA [G26U G65C U71A G78U]
CUCUCGGUAGCCAAGUUGGUUUAAGCCGCAAGAUUUUAAUUUAUCACUACGAAAUCUUGAAAUCGGGCGUUCGACUCGCCCACGCAAGAUUUUUUCCUCGAGCAA [G26C C34U G61A C82A G85C G86A]
CUCUCGGUAGCCAAGUUGGUUUAAGCCGCAAGACUUUAAUUUAUCACUACGAAAUCUUGAAAUCGGGCGUUCGACUCGCCCCCGGGAGAUUUUUUCCUCGAGCAA [G26C G61A]
CUCUCGGUAGCCAAGUUGGUUUAAGCCGCAAGACUUUAAUUUAUCACUACGAAAACUUGAGAUCGGGCGUUCGACUCGCCCCCGGGAGAUUUUUUCCUCGAGCAA [G26C U55A]
CUCUCGGUAGCCAAGUUGGUUUAAGGAGCAAGCCUUUAAUUUAUCACUACGAAAUCUUGAGAUCGUGCGUUCGACUCGCCCCCGGGAGAUUUUUUCCUCGAGCAA [C27A A33C G66U]

Nonsense suppression, 0.0525:
CUCUCGGUAGCCAAGUUGGUUUAAGCCGCAAGACUUUAAUUUAUCACUACGAAACCUUGAGAUCGGGCGUUCGACUCGCCCCCGGGAGAUUUUUUCCUCGAGCAA [G26C U55C]
